Reference: ChEMBL document CHEMBL1275351, “Novel spirotetracyclic zwitterionic dual H(1)/5-HT(2A) receptor antagonists for the treatment of sleep disorders” (J Med Chem, 2010)

System: Rattus norvegicus
Test: Hypnotic activity in Sprague-Dawley rat assessed as non-rapid eye movement latency period at 1 mg/kg, po administered during active phase
Assay type: functional
In short: (§1)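 Male Sprague-Dawley rats (275-300 g) carried implanted telemetric EEG/EMG transmitters and were used 3 weeks after surgery. Oral dosing (2 mL/kg) was given 6 h after lights off (CT18) in a randomized crossover versus vehicle. Recording ran for 5 h in 10 s epochs scored by FFT. n = 8, mean ± SEM; one-way ANOVA with Dunnett's test.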
Work on O=C(O)C1CN(C2CCC3(Cc4ccccc4Oc4ccccc43)C2)C1 (centres undefined) yielded a Time of 37.8 min. O=C(O)C1CCN(C2CC[C@]3(Cc4ccccc4Cc4ccccc43)C2)CC1 (some centres undefined) gave a Time of 69.8 min.

System: Rattus norvegicus
Test: Hypnotic activity in Sprague-Dawley rat assessed as non-rapid eye movement latency period at 3 mg/kg, po administered during active phase
Assay type: functional
In short: as §1
Compound O=C(O)C1CN(C2CCC3(Cc4ccccc4Oc4ccccc43)C2)C1 (centres undefined) has a Time of 37.9 min. In the case of O=C(O)C1CCN(C2CC[C@]3(Cc4ccccc4Cc4ccccc43)C2)CC1 (some centres undefined), the Time is reported as 51.4 min.

System: not listed separately
Test: Fraction unbound in rat blood
Assay type: ADME, tissue-based
For O=C(O)C1CN(C2CCC3(Cc4ccccc4Oc4ccccc43)C2)C1 (centres undefined), the fraction unbound was 0.171. O=C(O)C1CCN(C2CC[C@]3(Cc4ccccc4Cc4ccccc43)C2)CC1 (some centres undefined) showed a fraction unbound of 0.182.

System: Rattus norvegicus
Test: Hypnotic activity in Sprague-Dawley rat assessed as non-rapid eye movement sleep at 1 mg/kg, po administered during active phase
Assay type: functional
In short: as §1
O=C(O)C1CN(C2CCC3(Cc4ccccc4Oc4ccccc43)C2)C1 (centres undefined) showed a Time of 107.3 min. In the case of O=C(O)C1CCN(C2CC[C@]3(Cc4ccccc4Cc4ccccc43)C2)CC1 (some centres undefined), the Time is reported as 84.7 min.

Target: 5-hydroxytryptamine receptor 2A (Homo sapiens, UniProt P28223)
Sequence (P28223 whole entry): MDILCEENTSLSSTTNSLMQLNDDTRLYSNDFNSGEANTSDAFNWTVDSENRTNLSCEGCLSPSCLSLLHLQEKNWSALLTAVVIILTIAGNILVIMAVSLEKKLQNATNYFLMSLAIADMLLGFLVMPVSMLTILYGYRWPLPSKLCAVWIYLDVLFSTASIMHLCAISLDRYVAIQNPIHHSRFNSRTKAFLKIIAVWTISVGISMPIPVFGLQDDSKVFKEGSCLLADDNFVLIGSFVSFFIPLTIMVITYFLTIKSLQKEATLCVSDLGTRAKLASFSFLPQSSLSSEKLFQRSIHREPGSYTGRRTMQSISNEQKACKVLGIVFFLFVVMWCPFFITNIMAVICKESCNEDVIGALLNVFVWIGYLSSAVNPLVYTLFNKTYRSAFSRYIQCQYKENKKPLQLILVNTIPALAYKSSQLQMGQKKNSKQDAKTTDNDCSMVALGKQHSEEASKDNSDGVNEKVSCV
Test: Antagonist activity at human 5HT2A receptor expressed in HEK cells assessed as inhibition of intracellular calcium accumulation by aequorin assay
Assay type: functional, cell-based, HEK293
O=C(O)C1CN(C2CCC3(Cc4ccccc4Oc4ccccc43)C2)C1 (centres undefined) gave a Ki of 31.6 nM. O=C(O)C1CCN(C2CC[C@]3(Cc4ccccc4Cc4ccccc43)C2)CC1 (some centres undefined) showed a Ki of 79.4 nM.

Target: Histamine H1 receptor (Rattus norvegicus, UniProt P31390)
Sequence (P31390 whole entry): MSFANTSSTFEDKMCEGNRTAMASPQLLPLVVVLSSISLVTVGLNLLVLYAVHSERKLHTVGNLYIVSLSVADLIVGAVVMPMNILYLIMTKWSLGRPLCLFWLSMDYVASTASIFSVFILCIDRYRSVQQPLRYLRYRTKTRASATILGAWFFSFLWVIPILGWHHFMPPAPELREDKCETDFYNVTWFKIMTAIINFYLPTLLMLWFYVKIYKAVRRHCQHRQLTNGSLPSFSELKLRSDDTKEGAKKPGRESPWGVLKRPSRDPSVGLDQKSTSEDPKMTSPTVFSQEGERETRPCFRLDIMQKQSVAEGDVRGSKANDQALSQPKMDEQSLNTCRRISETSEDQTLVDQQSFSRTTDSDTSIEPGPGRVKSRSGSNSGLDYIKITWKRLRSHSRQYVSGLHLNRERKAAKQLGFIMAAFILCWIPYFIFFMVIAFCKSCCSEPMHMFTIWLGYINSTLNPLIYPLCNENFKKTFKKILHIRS
Test: Displacement of [3H]pyrilamine from histamine H1 receptor in Sprague-Dawley rat cortical membrane by liquid scintillation counting
In short: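 Cerebral cortex membranes from male Sprague-Dawley rats (200-250 g), 150 μg/well. Incubated with 0.6 nM [3H]pyrilamine in 50 mM HEPES, pH 7.4, for 2 h at room temperature. Filtered on PEI-soaked GF/B and counted by scintillation. Nonspecific binding with 10 μM cetirizine. Ki by Cheng-Prusoff; mean of two experiments in duplicate.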
In the case of O=C(O)C1CN(C2CCC3(Cc4ccccc4Oc4ccccc43)C2)C1 (centres undefined), the Ki is reported as 14.1 nM. With O=C(O)C1CCN(C2CC[C@]3(Cc4ccccc4Cc4ccccc43)C2)CC1 (some centres undefined) the Ki was 4.68 nM.

System: Rattus norvegicus
Test: Hypnotic activity in Sprague-Dawley rat assessed as rapid eye movement sleep at 10 mg/kg, po administered during active phase
Assay type: functional
In short: as §1
With O=C(O)C1CN(C2CCC3(Cc4ccccc4Oc4ccccc43)C2)C1 (centres undefined) the Time was 16.2 min. For O=C(O)C1CCN(C2CC[C@]3(Cc4ccccc4Cc4ccccc43)C2)CC1 (some centres undefined), the Time was 12.6 min.

System: Rattus norvegicus
Test: Hypnotic activity in Sprague-Dawley rat assessed as rapid eye movement latency period at 10 mg/kg, po administered during active phase
Assay type: functional
In short: as §1
In the case of O=C(O)C1CN(C2CCC3(Cc4ccccc4Oc4ccccc43)C2)C1 (centres undefined), the Time is reported as 63.4 min. With O=C(O)C1CCN(C2CC[C@]3(Cc4ccccc4Cc4ccccc43)C2)CC1 (some centres undefined) the Time was 83.8 min.

Target: T1, 5-hydroxytryptamine receptor 2C (Homo sapiens, UniProt P28335)
T1 sequence (P28335 whole entry): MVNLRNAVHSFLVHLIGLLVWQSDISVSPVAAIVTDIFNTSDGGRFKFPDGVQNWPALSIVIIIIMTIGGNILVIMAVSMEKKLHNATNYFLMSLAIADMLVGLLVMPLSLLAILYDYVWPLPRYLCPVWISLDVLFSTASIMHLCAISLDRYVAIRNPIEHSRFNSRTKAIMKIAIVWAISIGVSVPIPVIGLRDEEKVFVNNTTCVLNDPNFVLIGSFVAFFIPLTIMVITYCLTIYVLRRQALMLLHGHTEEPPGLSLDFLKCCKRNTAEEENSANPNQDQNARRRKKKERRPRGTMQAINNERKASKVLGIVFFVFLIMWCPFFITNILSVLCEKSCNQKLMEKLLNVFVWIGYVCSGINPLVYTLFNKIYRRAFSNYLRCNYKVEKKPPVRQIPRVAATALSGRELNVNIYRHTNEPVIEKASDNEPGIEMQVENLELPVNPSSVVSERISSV
Test: Antagonist activity at human 5HT2C receptor expressed in human SH-SY5Y cells by FLIPR assay
Assay type: functional, cell-based
With O=C(O)C1CN(C2CCC3(Cc4ccccc4Oc4ccccc43)C2)C1 (centres undefined) the Ki was 31.6 nM. Work on O=C(O)C1CCN(C2CC[C@]3(Cc4ccccc4Cc4ccccc43)C2)CC1 (some centres undefined) yielded a Ki of 63.1 nM.

System: Rattus norvegicus
Test: Hypnotic activity in Sprague-Dawley rat assessed as rapid eye movement sleep at 3 mg/kg, po administered during active phase
Assay type: functional
In short: as §1
Compound O=C(O)C1CN(C2CCC3(Cc4ccccc4Oc4ccccc43)C2)C1 (centres undefined) has a Time of 15.1 min. With O=C(O)C1CCN(C2CC[C@]3(Cc4ccccc4Cc4ccccc43)C2)CC1 (some centres undefined) the Time was 11 min.

System: Rattus norvegicus
Test: Hypnotic activity in Sprague-Dawley rat assessed as non-rapid eye movement sleep at 3 mg/kg, po administered during active phase
Assay type: functional
In short: as §1
With O=C(O)C1CN(C2CCC3(Cc4ccccc4Oc4ccccc43)C2)C1 (centres undefined) the Time was 123.2 min. O=C(O)C1CCN(C2CC[C@]3(Cc4ccccc4Cc4ccccc43)C2)CC1 (some centres undefined) showed a Time of 94.2 min.

System: Rattus norvegicus
Test: Hypnotic activity in Sprague-Dawley rat assessed as total sleep time at 1 mg/kg, po administered during active phase
Assay type: functional
In short: as §1
For O=C(O)C1CN(C2CCC3(Cc4ccccc4Oc4ccccc43)C2)C1 (centres undefined), the Time was 120.7 min. Compound O=C(O)C1CCN(C2CC[C@]3(Cc4ccccc4Cc4ccccc43)C2)CC1 (some centres undefined) has a Time of 94.4 min.

Target: Cytochrome P450 3A4 (Homo sapiens, UniProt P08684)
Sequence (P08684 whole entry): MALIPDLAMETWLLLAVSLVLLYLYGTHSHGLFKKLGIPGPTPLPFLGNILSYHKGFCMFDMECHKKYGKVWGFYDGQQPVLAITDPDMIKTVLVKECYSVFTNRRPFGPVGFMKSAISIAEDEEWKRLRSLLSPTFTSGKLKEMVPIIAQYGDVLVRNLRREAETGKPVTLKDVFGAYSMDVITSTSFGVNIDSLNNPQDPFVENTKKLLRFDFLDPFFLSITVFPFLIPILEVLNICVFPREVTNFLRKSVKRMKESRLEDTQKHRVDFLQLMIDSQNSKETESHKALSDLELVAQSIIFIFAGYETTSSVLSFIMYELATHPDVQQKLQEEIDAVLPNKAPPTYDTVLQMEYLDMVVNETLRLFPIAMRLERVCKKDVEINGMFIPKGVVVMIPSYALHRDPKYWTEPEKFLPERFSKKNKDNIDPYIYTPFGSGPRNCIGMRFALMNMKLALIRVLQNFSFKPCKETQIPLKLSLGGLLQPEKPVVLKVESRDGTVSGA
Test: Inhibition of human CYP3A4 transfected in bactosome expression system by spectrofluorimetry
Assay type: ADME
In short: (§2)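 Recombinant human CYP Bactosomes (0.1 mg/mL) in 50 mM phosphate buffer, pH 7.4. Compound at 0.1-10 μM was preincubated with fluorogenic substrate for 10 min at 37 °C, and the reaction was started with an NADPH regenerating system. Metabolite fluorescence was followed for 10 min. Substrates: 1A2 ethoxyresorufin 0.5 μM; 2C9 FCA 50 μM; 2C19 BMC 10 μM; 2D6 MMC 10 μM; 3A4 DEF 1 μM or 7-BQ 25 μM. Run in triplicate.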
With O=C(O)C1CN(C2CCC3(Cc4ccccc4Oc4ccccc43)C2)C1 (centres undefined) the IC50 was greater than 10000 nM. For O=C(O)C1CCN(C2CC[C@]3(Cc4ccccc4Cc4ccccc43)C2)CC1 (some centres undefined), the IC50 was greater than 10000 nM.

Target: 5-hydroxytryptamine receptor 2A (Rattus norvegicus, UniProt P14842)
Sequence (P14842 whole entry): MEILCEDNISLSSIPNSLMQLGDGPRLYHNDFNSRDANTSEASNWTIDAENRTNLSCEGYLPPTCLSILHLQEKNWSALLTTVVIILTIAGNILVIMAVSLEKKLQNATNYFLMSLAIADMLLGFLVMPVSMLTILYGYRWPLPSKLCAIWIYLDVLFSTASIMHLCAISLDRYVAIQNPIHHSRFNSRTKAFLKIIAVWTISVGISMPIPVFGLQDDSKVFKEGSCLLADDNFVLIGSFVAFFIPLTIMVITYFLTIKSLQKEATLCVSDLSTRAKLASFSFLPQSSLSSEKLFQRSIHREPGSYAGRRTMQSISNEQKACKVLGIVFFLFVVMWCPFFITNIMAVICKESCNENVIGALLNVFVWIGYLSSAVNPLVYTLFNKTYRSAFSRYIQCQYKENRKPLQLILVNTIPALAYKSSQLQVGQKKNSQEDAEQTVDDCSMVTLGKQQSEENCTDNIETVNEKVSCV
Test: Displacement of [3H]ketanserin from 5HT2A receptor in Sprague-Dawley rat cortical membrane by liquid scintillation counting
In short: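 Cerebral cortex membranes from male Sprague-Dawley rats (200-250 g), 50 μg/well. Incubated with 1 nM [3H]ketanserin in 50 mM Tris-HCl, 10 mM MgCl2, pH 7.4, for 1 h at 37 °C with shaking. Filtered on PEI-soaked GF/B and counted by scintillation. Nonspecific binding with 10 μM mianserin. Ki by Cheng-Prusoff; mean of two experiments in duplicate.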
Work on O=C(O)C1CN(C2CCC3(Cc4ccccc4Oc4ccccc43)C2)C1 (centres undefined) yielded a Ki of 33.9 nM. With O=C(O)C1CCN(C2CC[C@]3(Cc4ccccc4Cc4ccccc43)C2)CC1 (some centres undefined) the Ki was 33.9 nM.

Target: Histamine H1 receptor (Homo sapiens, UniProt P35367)
Sequence (P35367 whole entry): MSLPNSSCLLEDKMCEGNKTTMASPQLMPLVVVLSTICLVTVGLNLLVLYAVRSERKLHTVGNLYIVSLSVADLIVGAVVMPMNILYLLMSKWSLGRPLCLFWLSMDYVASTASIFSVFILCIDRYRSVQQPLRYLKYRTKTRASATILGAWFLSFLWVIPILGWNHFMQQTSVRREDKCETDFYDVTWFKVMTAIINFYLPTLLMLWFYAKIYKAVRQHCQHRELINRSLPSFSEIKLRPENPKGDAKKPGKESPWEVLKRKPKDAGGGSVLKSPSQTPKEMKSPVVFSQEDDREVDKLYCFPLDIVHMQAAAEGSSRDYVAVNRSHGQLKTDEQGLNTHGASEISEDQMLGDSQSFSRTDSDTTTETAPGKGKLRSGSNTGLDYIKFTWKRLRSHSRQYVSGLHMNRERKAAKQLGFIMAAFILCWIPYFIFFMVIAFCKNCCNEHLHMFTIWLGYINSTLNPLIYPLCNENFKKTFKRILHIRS
Test: Antagonist activity against human histamine H1 receptor expressed in CHO cells by FLIPR assay
Assay type: functional, cell-based
Compound O=C(O)C1CN(C2CCC3(Cc4ccccc4Oc4ccccc43)C2)C1 (centres undefined) has a Ki of 50.1 nM. With O=C(O)C1CCN(C2CC[C@]3(Cc4ccccc4Cc4ccccc43)C2)CC1 (some centres undefined) the Ki was 50.1 nM.

Target: Cytochrome P450 2D6 (Homo sapiens, UniProt P10635)
Sequence (P10635 whole entry): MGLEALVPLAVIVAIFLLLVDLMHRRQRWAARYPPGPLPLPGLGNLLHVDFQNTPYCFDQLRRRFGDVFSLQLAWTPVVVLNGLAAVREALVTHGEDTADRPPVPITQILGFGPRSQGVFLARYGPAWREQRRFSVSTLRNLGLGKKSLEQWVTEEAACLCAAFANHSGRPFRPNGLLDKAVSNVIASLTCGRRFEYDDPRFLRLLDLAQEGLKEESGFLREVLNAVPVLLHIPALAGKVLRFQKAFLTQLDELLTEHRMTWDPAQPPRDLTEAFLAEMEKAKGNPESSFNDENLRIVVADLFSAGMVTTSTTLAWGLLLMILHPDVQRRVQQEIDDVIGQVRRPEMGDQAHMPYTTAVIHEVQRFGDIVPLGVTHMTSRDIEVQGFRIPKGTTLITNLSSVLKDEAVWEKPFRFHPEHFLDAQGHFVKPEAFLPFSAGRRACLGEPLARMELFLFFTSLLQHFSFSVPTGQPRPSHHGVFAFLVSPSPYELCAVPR
Test: Inhibition of human CYP2D6 transfected in bactosome expression system by spectrofluorimetry
Assay type: ADME
In short: as §2
O=C(O)C1CN(C2CCC3(Cc4ccccc4Oc4ccccc43)C2)C1 (centres undefined) gave an IC50 greater than 10000 nM. For O=C(O)C1CCN(C2CC[C@]3(Cc4ccccc4Cc4ccccc43)C2)CC1 (some centres undefined), the IC50 was greater than 10000 nM.

System: Rattus norvegicus
Test: Hypnotic activity in Sprague-Dawley rat assessed as total sleep time at 3 mg/kg, po administered during active phase
Assay type: functional
In short: as §1
For O=C(O)C1CN(C2CCC3(Cc4ccccc4Oc4ccccc43)C2)C1 (centres undefined), the Time was 138.3 min. Work on O=C(O)C1CCN(C2CC[C@]3(Cc4ccccc4Cc4ccccc43)C2)CC1 (some centres undefined) yielded a Time of 105.2 min.

Target: T2, Cytochrome P450 1A2 (Homo sapiens, UniProt P05177)
T2 sequence (P05177 whole entry): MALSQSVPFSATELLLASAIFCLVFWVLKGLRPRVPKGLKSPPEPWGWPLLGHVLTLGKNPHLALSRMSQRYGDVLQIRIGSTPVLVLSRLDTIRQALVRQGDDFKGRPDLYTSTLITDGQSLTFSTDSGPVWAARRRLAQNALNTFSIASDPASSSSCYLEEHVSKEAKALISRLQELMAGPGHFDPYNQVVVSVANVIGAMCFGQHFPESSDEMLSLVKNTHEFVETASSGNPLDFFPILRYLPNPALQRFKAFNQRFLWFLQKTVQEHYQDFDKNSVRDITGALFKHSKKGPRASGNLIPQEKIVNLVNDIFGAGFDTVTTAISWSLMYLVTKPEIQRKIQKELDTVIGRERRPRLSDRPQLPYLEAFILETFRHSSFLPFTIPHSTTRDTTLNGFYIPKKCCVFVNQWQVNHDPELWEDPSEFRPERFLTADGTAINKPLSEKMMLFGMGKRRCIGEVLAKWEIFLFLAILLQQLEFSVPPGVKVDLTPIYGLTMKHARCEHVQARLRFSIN
Test: Inhibition of human CYP1A2 transfected in bactosome expression system by spectrofluorimetry
Assay type: ADME
In short: as §2
O=C(O)C1CN(C2CCC3(Cc4ccccc4Oc4ccccc43)C2)C1 (centres undefined) showed an IC50 greater than 10000 nM. For O=C(O)C1CCN(C2CC[C@]3(Cc4ccccc4Cc4ccccc43)C2)CC1 (some centres undefined), the IC50 was greater than 10000 nM.

System: Rattus norvegicus
Test: Hypnotic activity in Sprague-Dawley rat assessed as rapid eye movement sleep at 1 mg/kg, po administered during active phase
Assay type: functional
In short: as §1
O=C(O)C1CN(C2CCC3(Cc4ccccc4Oc4ccccc43)C2)C1 (centres undefined) gave a Time of 13.3 min. For O=C(O)C1CCN(C2CC[C@]3(Cc4ccccc4Cc4ccccc43)C2)CC1 (some centres undefined), the Time was 9.7 min.

System: Rattus norvegicus
Test: Hypnotic activity in Sprague-Dawley rat assessed as rapid eye movement latency period at 1 mg/kg, po administered during active phase
Assay type: functional
In short: as §1
For O=C(O)C1CN(C2CCC3(Cc4ccccc4Oc4ccccc43)C2)C1 (centres undefined), the Time was 67 min. Compound O=C(O)C1CCN(C2CC[C@]3(Cc4ccccc4Cc4ccccc43)C2)CC1 (some centres undefined) has a Time of 83.6 min.

System: Rattus norvegicus
Test: Hypnotic activity in Sprague-Dawley rat assessed as non-rapid eye movement latency period at 10 mg/kg, po administered during active phase
Assay type: functional
In short: as §1
Compound O=C(O)C1CN(C2CCC3(Cc4ccccc4Oc4ccccc43)C2)C1 (centres undefined) has a Time of 31.5 min. Work on O=C(O)C1CCN(C2CC[C@]3(Cc4ccccc4Cc4ccccc43)C2)CC1 (some centres undefined) yielded a Time of 34.6 min.

System: Rattus norvegicus
Test: Hypnotic activity in Sprague-Dawley rat assessed as total sleep time at 10 mg/kg, po administered during active phase
Assay type: functional
In short: as §1
In the case of O=C(O)C1CN(C2CCC3(Cc4ccccc4Oc4ccccc43)C2)C1 (centres undefined), the Time is reported as 155.7 min. With O=C(O)C1CCN(C2CC[C@]3(Cc4ccccc4Cc4ccccc43)C2)CC1 (some centres undefined) the Time was 105.2 min.
